Results of several laboratories.

CC(C)C[C@@H]1CCO[C@@H]2[C@H](CN[C@@H]2C(=O)N[C@H]2[C@H]3O[C@H](SCC/C=C\[C@H]2C)[C@H](O)[C@@H](O)[C@H]3O)C1  half-life (mouse, plasma; intravenous, 3 mg/kg, single dose): 4.66 h
Cc1ccc(CCC(=O)Nc2nnc(S(N)(=O)=O)s2)cc1  half-life (male BALB/c mouse, plasma; oral, 20 mg/kg): 4.64 h
Cc1cc(-c2ccnc3[nH]cc(F)c23)cc(F)c1[C@@]1(O)[C@H](C)CN(C2CCS(=O)(=O)CC2)C[C@@H]1C  half-life (male CD-1 mouse, plasma; oral, 3 mg/kg): 2.5 h
CC(C)(C)c1sc2ncnc(Oc3c(F)cccc3OC(F)(F)F)c2c1-c1ccc(Cl)cc1  half-life (mouse, plasma; intravenous, 1 mg/kg): 2.49 h
NCc1ccc(-c2nn(Cc3ccccc3)c3ccccc23)o1  half-life (male CD-1 mouse, plasma; oral, 10 mg/kg): 1.74 h
COCC(=O)N1CCc2[nH]c3c(Cl)c(Cl)ccc3c2[C@@H]1C  half-life (C57BL/6 mouse, blood; oral, 20 mg/kg): 4.82 h
O=C1CCC(N2Cc3cc(C4CCN(Cc5ccccc5)CC4)ccc3C2=O)C(=O)N1 (centres unmarked)  half-life (male CD-1 mouse, plasma; intravenous, 1 mg/kg): 3.28 h
CC1(CNc2nc(-c3cccs3)nc(Cl)c2-c2c(F)cc(N)cc2F)COC1  half-life (mouse, plasma; intraperitoneal, 2.5 mg/kg): 1.51 h
NCc1ccc(-c2nn(Cc3ccncc3)c3ccccc23)o1  half-life (male CD-1 mouse, plasma; oral, 10 mg/kg): 1.75 h
OCc1nc2ccc(NCc3ccc(C(F)(F)F)cc3)cc2[nH]1  half-life (male BALB/c mouse, plasma; oral, 10 mg/kg): 3.6 h
Cc1[nH]c(C)c(S(=O)(=O)Nc2ccc(C(F)(F)F)c(Cl)c2)c1C(=O)N1CCC(F)(F)C1  half-life (male CD-1 mouse, brain; intraperitoneal, 40 mg/kg): 3.65 h
OCc1ccc(-c2nn(Cc3ccccc3)c3ccccc23)o1  half-life (male CD-1 mouse, plasma; intravenous, 5 mg/kg): 1.39 h
COC1=CC(c2ccc[nH]2)=N/C1=C\c1[nH]c(Cc2ccc(OC(F)(F)F)cc2)cc1Cc1ccc(OC(F)(F)F)cc1  half-life (male CD-1 mouse, liver; oral, 40 mg/kg, single dose): 7.62 h
CCCC[C@@H](NC(=O)[C@@H](Cc1cn(C(=O)OC)c2ccccc12)NC(=O)[C@H](CC(C)(C)C)NC(=O)N1[C@H](C)CCC[C@@H]1C)C(=O)O  half-life (male CD-1 mouse, plasma; intravenous, 3 mg/kg): 0.68 h
COC1=CC(c2ccc[nH]2)=N/C1=C\c1cc(Cc2ccc(OC(F)(F)F)cc2)c(C)[nH]1.Cl  half-life (male CD-1 mouse, liver; oral, 40 mg/kg, single dose): 58.3 h
COc1ccc(C[C@H](NC(=O)[C@H](C)NC(=O)CN2CCOCC2)C(=O)N[C@@H](Cc2ccccc2)C(=O)C2(C)CO2)cc1 (stereo in doubt)  half-life (mouse, plasma; oral, 20 mg/kg, single dose): 0.7 h
Cc1ccc(OCC(=O)N[C@@H](Cc2c[nH]c3ccccc23)C(=O)OC(C)C)cc1  half-life (male Sprague-Dawley mouse, plasma; oral, 20 mg/kg): 6.1 h
Cc1ncsc1-c1ccc([C@H](CC(=O)N2CC3(C2)CN(c2ccc(C#Cc4ccc(C(=O)N5CCC(n6cc(-c7ccc8c(c7)CCN8C(=O)Cc7cccc(OC(F)(F)F)c7)c7c(N)ncnc76)CC5)cc4)cn2)C3)NC(=O)[C@@H]2C[C@@H](O)CN2C(=O)[C@@H](NC(=O)C2(F)CC2)C(C)(C)C)cc1  half-life (male C57BL/6 mouse, plasma; intravenous, 1 mg/kg): 5.9 h
NCc1cc2c(cc1F)C(=O)N(C1CCC(=O)NC1=O)C2 (centres unmarked)  half-life (male CD-1 mouse, plasma; oral, 10 mg/kg): 2.3 h
Cc1ccc2c(c1)C(=O)[C@]1(O)CCN(c3ccc4nc(C)ccc4c3)C1=N2.Cl  half-life (mouse, brain; subcutaneous, 5 mg/kg): 10.5 h
Cc1cc(-c2ccnc3[nH]cc(F)c23)cc(F)c1[C@@]1(O)[C@H](C)CN(C(=O)CN)C[C@@H]1C  half-life (male CD-1 mouse, plasma; oral, 3 mg/kg): 8.5 h
Cc1ncsc1-c1ccc([C@H](C)NC(=O)[C@@H]2C[C@@H](O)CN2C(=O)[C@@H](NC(=O)CCc2ccc(C#Cc3ccc(C(=O)NCCCn4cc(-c5ccc6c(c5)CCN6C(=O)Cc5cccc(OC(F)(F)F)c5)c5c(N)ncnc54)cc3)cn2)C(C)(C)C)cc1  half-life (male C57BL/6 mouse, plasma; intravenous, 1 mg/kg): 4.6 h
CN(C)C(=O)c1cc2cnc(Nc3ccc(-c4ccc5c(=O)cc(N6CCOCC6)oc5c4)cc3)nc2n1C1CCCC1.Cl  half-life (BALB/c mouse, plasma; intravenous, 2 mg/kg): 2.8 h
